# Results as given in ChEMBL document CHEMBL4038284, “Synthesis of novel quinoline-based 4,5-dihydro-1H-pyrazoles as potential anticancer, antifungal, antibacterial and antiprotozoal agents” (Eur J Med Chem, 2017).
# Calls of active or inactive are those of the source. No cut-off for these calls is given here.
# Experiments:
# CCRF-CEM = test: Growth inhibition of human CCRF-CEM cells at 10 uM incubated for 48 hrs by sulforhodamine B assay; format: functional, cell-based
# Summary of the method: (§1)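 NCI 60-cell-line screen at a single 10 µM dose. Cells in RPMI-1640 with 5% FBS and 2 mM L-glutamine, pre-incubated 24 h, then treated for 48 h at 37 °C. TCA fixation, sulforhodamine B staining, absorbance at 515 nm. Percentage growth calculated against time-zero and untreated controls.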
# MCF7 = test: Growth inhibition of human MCF7 cells at 10 uM incubated for 48 hrs by sulforhodamine B assay; format: functional, cell-based
# Summary of the method: (§2)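 NCI 60-line panel, single 10 μM dose. Cells were grown in RPMI-1640 with 5% FBS and 2 mM L-glutamine and pre-incubated 24 h before compound addition (DMSO stock). Exposure was 48 h at 37 °C, 5% CO2. Cells were fixed with cold TCA (10% final), stained with 0.4% SRB, bound dye dissolved in 10 mM Tris base, A515 read. Growth was taken relative to time-zero and untreated control plates.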
# OVCAR-3 = test: Growth inhibition of human OVCAR3 cells at 10 uM incubated for 48 hrs by sulforhodamine B assay; format: functional, cell-based; summary of the method: as §2
# HCC 2998 = test: Growth inhibition of human HCC2998 cells at 10 uM incubated for 48 hrs by sulforhodamine B assay; format: functional, cell-based; summary of the method: as §1
# Candida albicans [1] = test: Growth inhibition of Candida albicans ATCC 10231 at 250 ug/ml incubated for 48 hrs under dark condition by broth microdilution method relative to control; format: functional; conditions: ATCC 10231, 48 h, read-out: GI
# Summary of the method: (§3)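 CLSI M27-A3 broth microdilution in RPMI-1640, DMSO ≤1%. Inoculum 1-5 × 10^3 CFU/mL. Incubated 48 h at 30 °C, dark. % inhibition = 100 − (OD405 test − sterility control)/(OD405 growth control − sterility control), with growth and sterility control wells. Triplicate.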
# Trypanosoma cruzi = test: Antitrypanosomal activity against Trypanosoma cruzi Tulahuen intracellular amastigote harboring LacZ infected in human U937 cells after 72 hrs by CPRG/Nonidet reagent based spectrophotometric method; format: functional, cell-based; conditions: U-937, 72 h
# Summary of the method: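 U-937 cells at 2.5 × 10^5 cells/mL in RPMI-1640 with 10% serum and 0.1 µg/mL PMA were infected with β-galactosidase-transfected Tulahuen epimastigotes at 5 parasites per cell. Infected cells were exposed to 50, 12.5, 3.125 and 0.78 µg/mL for 72 h. CPRG (100 uM) and 0.1% Nonidet P-40 were added for 3 h, read at 570 nm. EC50 by Probit. Triplicate, at least two experiments; benznidazole as reference.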
# Leishmania panamensis = test: Antileshmanial activity against EpiR/GFP fused Leishmania panamensis MHOM/CO/87/UA140 intracellular amastigotes infected in human […] cells after 72 hrs by flow cytometric method; format: functional, cell-based; conditions: MHOM/CO/87/UA140, 72 h
# Summary of the method: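 PMA-treated U-937 cells (3 × 10^5 cells/mL) infected with stationary-phase GFP L. panamensis promastigotes (15:1), 3 h at 34 °C, then washed. After 24 h, compounds added at 50, 12.5, 3.125 and 0.78 µg/mL for 72 h at 37 °C. EC50 by Probit; triplicate, two experiments.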
# NCI/ADR-RES = test: Growth inhibition of human NCI/ADR-RES cells at 10 uM incubated for 48 hrs by sulforhodamine B assay; format: functional, cell-based; summary of the method: as §2
# Cryptococcus neoformans = test: Growth inhibition of Cryptococcus neoformans ATCC 32264 at 15.62 ug/ml incubated for 48 hrs under dark condition by broth microdilution method relative to control; format: functional; conditions: ATCC 32264, 48 h, read-out: GI; summary of the method: as §3
# Candida albicans [2] = test: Growth inhibition of Candida albicans ATCC 10231 at 62.5 ug/ml incubated for 48 hrs under dark condition by broth microdilution method relative to control; format: functional; conditions: ATCC 10231, 48 h, read-out: GI; summary of the method: as §3
# NCI-H460 = test: Growth inhibition of human NCI-H460 cells at 10 uM incubated for 48 hrs by sulforhodamine B assay; format: functional, cell-based; summary of the method: as §2
# OVCAR-5 = test: Growth inhibition of human OVCAR5 cells at 10 uM incubated for 48 hrs by sulforhodamine B assay; format: functional, cell-based; summary of the method: as §2
# IGROV-1 = test: Growth inhibition of human IGROV1 cells at 10 uM incubated for 48 hrs by sulforhodamine B assay; format: functional, cell-based; summary of the method: as §2
# K562 = test: Growth inhibition of human K562 cells at 10 uM incubated for 48 hrs by sulforhodamine B assay; format: functional, cell-based; summary of the method: as §2
# SN12C = test: Growth inhibition of human SN12C cells at 10 uM incubated for 48 hrs by sulforhodamine B assay; format: functional, cell-based
# Summary of the method: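 NCI-60 single-dose screen at 10 µM for 48 h. Cells were grown in RPMI-1640 with 5% FBS and 2 mM L-glutamine and preincubated 24 h before compound. Time-zero plates were TCA-fixed at compound addition. After exposure, cells were TCA-fixed, stained with SRB and read at 515 nm. Percentage growth was calculated against time-zero and untreated-control absorbances.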
# Staphylococcus aureus = test: Antibacterial activity against methicillin-sensitive Staphylococcus aureus ATCC 25923 after 24 hrs by resazurin dye based microdilution assay; format: functional; conditions: ATCC 25923, 24 h
# Summary of the method: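 MIC taken as the lowest concentration giving visible inhibition and/or by resazurin (1 mg/mL). Gentamicin was the control. Run in duplicate, repeated at least three times.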
# RPMI-8226 = test: Growth inhibition of human RPMI8226 cells at 10 uM incubated for 48 hrs by sulforhodamine B assay; format: functional, cell-based; summary of the method: as §2
# HOP-92 = test: Growth inhibition of human HOP92 cells at 10 uM incubated for 48 hrs by sulforhodamine B assay; format: functional, cell-based; summary of the method: as §2
# SF-295 = test: Growth inhibition of human SF295 cells at 10 uM incubated for 48 hrs by sulforhodamine B assay; format: functional, cell-based; summary of the method: as §2
# Candida albicans [3] = test: Growth inhibition of Candida albicans ATCC 10231 at 125 ug/ml incubated for 48 hrs under dark condition by broth microdilution method relative to control; format: functional; conditions: ATCC 10231, 48 h, read-out: GI; summary of the method: as §3
# HCT-15 = test: Growth inhibition of human HCT15 cells at 10 uM incubated for 48 hrs by sulforhodamine B assay; format: functional, cell-based; summary of the method: as §1
# EKVX = test: Growth inhibition of human EKVX cells at 10 uM incubated for 48 hrs by sulforhodamine B assay; format: functional, cell-based; summary of the method: as §1
# Candida albicans [4] = test: Growth inhibition of Candida albicans ATCC 10231 at 15.62 ug/ml incubated for 48 hrs under dark condition by broth microdilution method relative to control; format: functional; conditions: ATCC 10231, 48 h, read-out: GI; summary of the method: as §3
# HCT-116 = test: Growth inhibition of human HCT116 cells at 10 uM incubated for 48 hrs by sulforhodamine B assay; format: functional, cell-based; summary of the method: as §1
# ACHN = test: Growth inhibition of human ACHN cells at 10 uM incubated for 48 hrs by sulforhodamine B assay; format: functional, cell-based; summary of the method: as §1
# NCI-H23 = test: Growth inhibition of human NCI-H23 cells at 10 uM incubated for 48 hrs by sulforhodamine B assay; format: functional, cell-based; summary of the method: as §2
# MOLT-4 = test: Growth inhibition of human MOLT4 cells at 10 uM incubated for 48 hrs by sulforhodamine B assay; format: functional, cell-based; summary of the method: as §2
# Candida albicans [5] = test: Growth inhibition of Candida albicans ATCC 10231 at 3.4 ug/ml incubated for 48 hrs under dark condition by broth microdilution method relative to control; format: functional; conditions: ATCC 10231, 48 h, read-out: GI
# HT-29 = test: Growth inhibition of human HT-29 cells at 10 uM incubated for 48 hrs by sulforhodamine B assay; format: functional, cell-based; summary of the method: as §2
SMILES,growth inhibition (GI) (CCRF-CEM),growth inhibition (GI) (MCF7),growth inhibition (GI) (OVCAR-3),growth inhibition (GI) (HCC 2998),inhibition of growth at 250 µg/mL (Candida albicans [1]),EC50 (Trypanosoma cruzi),EC50 (Leishmania panamensis),growth inhibition (GI) (NCI/ADR-RES),inhibition of growth at 15.62 µg/mL (Cryptococcus neoformans),inhibition of growth at 62.5 µg/mL (Candida albicans [2]),growth inhibition (GI) (NCI-H460),growth inhibition (GI) (OVCAR-5),growth inhibition (GI) (IGROV-1),growth inhibition (GI) (K562),growth inhibition (GI) (SN12C),MIC (Staphylococcus aureus),growth inhibition (GI) (RPMI-8226),growth inhibition (GI) (HOP-92),growth inhibition (GI) (SF-295),inhibition of growth at 125 µg/mL (Candida albicans [3]),further results
Clc1ccc(C2=NN(c3cc(Cl)cc(Cl)c3)C(c3cccc(Nc4ccnc5cc(Cl)ccc45)c3)C2)cc1 (stereo unspecified),inactive,inactive,inactive,inactive,35%,19.1 µg/mL,12 µg/mL,inactive,0%,13.8%,inactive,inactive,inactive,inactive,inactive,> 1000 µg/mL,inactive,inactive,inactive,31.5%,growth inhibition (GI) (HCT-15): inactive; growth inhibition (GI) (EKVX): inactive; inhibition of growth at 15.62 µg/mL (Candida albicans [4]): 10.8%; growth inhibition (GI) (HCT-116): inactive; growth inhibition (GI) (ACHN): inactive; growth inhibition (GI) (NCI-H23): inactive; growth inhibition (GI) (MOLT-4): inactive; inhibition of growth at 3.4 µg/mL (Candida albicans [5]): 1.64%; growth inhibition (GI) (HT-29): inactive
COc1ccc(C2=NN(c3ccc(Cl)cc3)C(c3cccc(Nc4ccnc5cc(Cl)ccc45)c3)C2)cc1 (stereo unspecified),inactive,inactive,inactive,inactive,3.08%,44.6 µg/mL,27.7 µg/mL,inactive,12.6%,5.46%,inactive,inactive,inactive,inactive,inactive,> 1000 µg/mL,inactive,inactive,inactive,1.92%,growth inhibition (GI) (HCT-15): inactive; growth inhibition (GI) (EKVX): inactive; inhibition of growth at 15.62 µg/mL (Candida albicans [4]): 0%; growth inhibition (GI) (HCT-116): inactive; growth inhibition (GI) (ACHN): inactive; growth inhibition (GI) (NCI-H23): inactive; growth inhibition (GI) (MOLT-4): inactive; inhibition of growth at 3.4 µg/mL (Candida albicans [5]): 0%; growth inhibition (GI) (HT-29): inactive
COc1ccc(C2=NN(C=O)C(c3cccc(Nc4ccnc5cc(Cl)ccc45)c3)C2)cc1 (stereo unspecified),Active,Active,Active,Active,34.5%,> 0.15 µg/mL,33.1 µg/mL,Active,23.6%,20.1%,Active,Active,Active,Active,Active,> 1000 µg/mL,Active,Active,Active,28%,growth inhibition (GI) (HCT-15): Active; growth inhibition (GI) (EKVX): Active; inhibition of growth at 15.62 µg/mL (Candida albicans [4]): 12.9%; growth inhibition (GI) (HCT-116): Active; growth inhibition (GI) (ACHN): Active; growth inhibition (GI) (NCI-H23): Active; growth inhibition (GI) (MOLT-4): Active; inhibition of growth at 3.4 µg/mL (Candida albicans [5]): 3.51%; growth inhibition (GI) (HT-29): Active
O=CN1N=C(c2ccc(Cl)cc2)CC1c1cccc(Nc2ccnc3cc(Cl)ccc23)c1 (stereo unspecified),Active,Active,Active,Active,67.5%,0.7 µg/mL,281 µg/mL,Active,44%,28.2%,Active,Active,Active,Active,Active,> 1000 µg/mL,Active,Active,Active,35.7%,growth inhibition (GI) (HCT-15): Active; growth inhibition (GI) (EKVX): Active; inhibition of growth at 15.62 µg/mL (Candida albicans [4]): 22.7%; growth inhibition (GI) (HCT-116): Active; growth inhibition (GI) (ACHN): Active; growth inhibition (GI) (NCI-H23): Active; growth inhibition (GI) (MOLT-4): Active; inhibition of growth at 3.4 µg/mL (Candida albicans [5]): 9.81%; growth inhibition (GI) (HT-29): Active
